These results are taken from ChEMBL document CHEMBL1275272, “Synthesis, characterization and antimicrobial activity of some disubstituted 1,3,4-oxadiazoles carrying 2-(aryloxymethyl)phenyl moiety” (2010).

≈ marks a conversion by molar mass, not a printed value.

Common to all, as to assay type: functional
Assay [1] concerns Aspergillus flavus. The assay can be described thus: Antifungal activity against Aspergillus flavus after 16 to 18 hrs by serial dilution method. To be noted: for MIC: Aspergillus flavus. The gist of the method: (§1)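 The test compound was dissolved in DMF and serially diluted. A standard drop of the prepared microbial culture was added to each dilution, and tubes were incubated at 37 °C for 16–18 h. MIC was taken as the highest dilution that stayed clear with no visible turbidity.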

In assay [2] the test system is Klebsiella pneumoniae. The assay can be described thus: Antibacterial activity against Klebsiella pneumoniae after 16 to 18 hrs by serial dilution method. To be noted: for MIC: Klebsiella pneumoniae.
Assay [3] relates to Staphylococcus aureus. As to the kind of experiment: Antibacterial activity against Staphylococcus aureus after 16 to 18 hrs by serial dilution method. To be noted: for MIC: Staphylococcus aureus. An outline of the steps:
as §1

Assay [4] has as its system Trichophyton mentagrophytes. The assay can be described thus: Antifungal activity against Trichophyton mentagrophytes after 16 to 18 hrs by serial dilution method. To be noted: for MIC: Trichophyton mentagrophytes.
Assay [5] has as its system Talaromyces marneffei. The assay can be described thus: Antifungal activity against Penicillium marneffei after 16 to 18 hrs by serial dilution method. To be noted: for MIC: Talaromyces marneffei. The gist of the method:
as §1

For assay [6], the system named is Escherichia coli. As to the kind of experiment: Antibacterial activity against Escherichia coli after 16 to 18 hrs by serial dilution method. To be noted: for MIC: Escherichia coli. An outline of the steps:
as §1

In assay [7] the test system is Pseudomonas aeruginosa. The assay can be described thus: Antibacterial activity against Pseudomonas aeruginosa after 16 to 18 hrs by serial dilution method. To be noted: for MIC: Pseudomonas aeruginosa. An outline of the steps: as §1
In assay [8] the test system is Aspergillus fumigatus. The assay can be described thus: Antifungal activity against Aspergillus fumigatus after 16 to 18 hrs by serial dilution method. To be noted: for MIC: Aspergillus fumigatus.

Consider `COc1cc(-c2nnc(-c3ccccc3COc3ccccc3C)o2)cc(OC)c1OC`, for which the “inhibition zone (IZ)” value in assay [1], in assay [2], in assay [3], in assay [4], in assay [5] and in assay [6] was 16 mm in each case. Further, the “inhibition zone (IZ)” value in assay [7] and in assay [8] was 16 mm throughout. Besides, the MIC in assay [1], in assay [2], in assay [3], in assay [4], in assay [5] and in assay [6] was 6.25 µg/mL (≈ 14.5 µM) each time. Further, the MIC in assay [7] and in assay [8] was 6.25 µg/mL (≈ 14.5 µM) in each case.
For `COc1cc(-c2nnc(-c3ccccc3COc3cccc(C)c3)o2)cc(OC)c1OC`, the “inhibition zone (IZ)” value in assay [1] is reported as 11 mm; in assay [2], 16 mm; in assay [3], 16 mm; in assay [4] it was 11 mm; in assay [5], 16 mm; in assay [6], 16 mm. For the same compound, the “inhibition zone (IZ)” value in assay [7] and in assay [8] was 16 mm throughout. The MIC (usually the lowest concentration that inhibits growth of the organism) in assay [1] came out at 12.5 µg/mL (≈ 28.9 µM); in assay [2], 6.25 µg/mL (≈ 14.5 µM); in assay [3], 6.25 µg/mL (≈ 14.5 µM); in assay [4], 12.5 µg/mL (≈ 28.9 µM); in assay [5], 6.25 µg/mL (≈ 14.5 µM); in assay [6] it was 6.25 µg/mL (≈ 14.5 µM). The MIC in assay [7] and in assay [8] was 6.25 µg/mL (≈ 14.5 µM) throughout.
As to `COc1cc(-c2nnc(-c3ccccc3COc3ccc(C)cc3)o2)cc(OC)c1OC`, the “inhibition zone (IZ)” value is 11 mm in assay [1]; 16 mm in assay [2]; 16 mm in assay [3]; 11 mm in assay [4]; 16 mm in assay [5]; 16 mm in assay [6]. Also, the “inhibition zone (IZ)” value in assay [7] and in assay [8] was 16 mm throughout. The MIC in assay [1] is 12.5 µg/mL (≈ 28.9 µM); in assay [2], 6.25 µg/mL (≈ 14.5 µM); in assay [3] it was 6.25 µg/mL (≈ 14.5 µM); in assay [4], 12.5 µg/mL (≈ 28.9 µM); in assay [5], 6.25 µg/mL (≈ 14.5 µM); in assay [6] it was 6.25 µg/mL (≈ 14.5 µM). Also, the MIC in assay [7] and in assay [8] was 6.25 µg/mL (≈ 14.5 µM) in each case.
`COc1cc(-c2nnc(-c3ccccc3COc3ccc(Cl)cc3)o2)cc(OC)c1OC`: the “inhibition zone (IZ)” value in assay [1], in assay [2], in assay [3], in assay [4], in assay [5] and in assay [6] was 16 mm throughout. Further, the “inhibition zone (IZ)” value in assay [7] and in assay [8] was 16 mm in each case. Moreover, the MIC in assay [1], in assay [2], in assay [3], in assay [4], in assay [5] and in assay [6] was 6.25 µg/mL (≈ 13.8 µM) each time. Besides, the MIC in assay [7] and in assay [8] was 6.25 µg/mL (≈ 13.8 µM) throughout.
As to `Cc1ccccc1OCc1ccccc1-c1nnc(-c2ccccc2F)o1`, the “inhibition zone (IZ)” value in assay [1], in assay [2], in assay [3], in assay [4], in assay [5] and in assay [6] was 16 mm each time. For the same compound, the “inhibition zone (IZ)” value in assay [7] and in assay [8] was 16 mm each time. Moreover, the MIC in assay [1], in assay [2], in assay [3], in assay [4], in assay [5] and in assay [6] was 6.25 µg/mL (≈ 17.3 µM) each time. For the same compound, the MIC in assay [7] and in assay [8] was 6.25 µg/mL (≈ 17.3 µM) throughout.
Regarding `Cc1cccc(OCc2ccccc2-c2nnc(-c3ccccc3F)o2)c1`, the “inhibition zone (IZ)” value in assay [1] was 11 mm; in assay [2], 16 mm; in assay [3], 16 mm; in assay [4], 16 mm; in assay [5], 16 mm; in assay [6], 16 mm. Further, the figures for the “inhibition zone (IZ)” value in assay [7] and in assay [8] were 16 mm and 11 mm, respectively. In addition, the MIC in assay [1] is 12.5 µg/mL (≈ 34.7 µM); in assay [2], 6.25 µg/mL (≈ 17.3 µM); in assay [3] it was 6.25 µg/mL (≈ 17.3 µM); in assay [4], 6.25 µg/mL (≈ 17.3 µM); in assay [5] it was 6.25 µg/mL (≈ 17.3 µM); in assay [6], 6.25 µg/mL (≈ 17.3 µM). Moreover, the values for the MIC in assay [7] and in assay [8] were 6.25 µg/mL (≈ 17.3 µM) and 12.5 µg/mL (≈ 34.7 µM), respectively.
Turning to `Cc1ccc(OCc2ccccc2-c2nnc(-c3ccccc3F)o2)cc1`, the “inhibition zone (IZ)” value in assay [1], in assay [2], in assay [3], in assay [4], in assay [5] and in assay [6] was 16 mm throughout. The “inhibition zone (IZ)” value in assay [7] and in assay [8] was 16 mm in each case. Besides, the MIC in assay [1], in assay [2], in assay [3], in assay [4], in assay [5] and in assay [6] was 6.25 µg/mL (≈ 17.3 µM) throughout. In addition, the MIC in assay [7] and in assay [8] was 6.25 µg/mL (≈ 17.3 µM) each time.
Consider `Fc1ccccc1-c1nnc(-c2ccccc2COc2ccc(Cl)cc2)o1`, for which the “inhibition zone (IZ)” value in assay [1], in assay [2], in assay [3], in assay [4], in assay [5] and in assay [6] was 16 mm each time. The “inhibition zone (IZ)” value in assay [7] and in assay [8] was 16 mm each time. The MIC in assay [1], in assay [2], in assay [3], in assay [4], in assay [5] and in assay [6] was 6.25 µg/mL (≈ 16.4 µM) throughout. Besides, the MIC in assay [7] and in assay [8] was 6.25 µg/mL (≈ 16.4 µM) each time.
For `Cc1ccccc1OCc1ccccc1-c1nnc(-c2ccc(Cl)cc2)o1`, the “inhibition zone (IZ)” value in assay [1], in assay [2], in assay [3], in assay [4], in assay [5] and in assay [6] was less than 10 mm each time. Also, the “inhibition zone (IZ)” value in assay [7] and in assay [8] was less than 10 mm throughout. For the same compound, the MIC in assay [1], in assay [2], in assay [3], in assay [4], in assay [5] and in assay [6] was 25 µg/mL (≈ 66.3 µM) each time. Further, the MIC in assay [7] and in assay [8] was 25 µg/mL (≈ 66.3 µM) in each case.
As for `Cc1cccc(OCc2ccccc2-c2nnc(-c3cc(C)cc(C)c3)o2)c1`, the “inhibition zone (IZ)” value in assay [1], in assay [2], in assay [3], in assay [4], in assay [5] and in assay [6] was 11 mm in each case. The “inhibition zone (IZ)” value in assay [7] is listed as 11 mm; in assay [8], 16 mm. Moreover, the MIC in assay [1], in assay [2], in assay [3], in assay [4], in assay [5] and in assay [6] was 12.5 µg/mL (≈ 33.7 µM) throughout. Besides, the MIC was 12.5 µg/mL (≈ 33.7 µM) in assay [7] and 6.25 µg/mL (≈ 16.9 µM) in assay [8].
Take `Cc1ccc(OCc2ccccc2-c2nnc(-c3cc(C)cc(C)c3)o2)cc1`: the “inhibition zone (IZ)” value in assay [1], in assay [2], in assay [3], in assay [4], in assay [5] and in assay [6] was 11 mm each time. In addition, the “inhibition zone (IZ)” value in assay [7] and in assay [8] was 11 mm in each case. Moreover, the MIC in assay [1], in assay [2], in assay [3], in assay [4], in assay [5] and in assay [6] was 12.5 µg/mL (≈ 33.7 µM) in each case. In addition, the MIC in assay [7] and in assay [8] was 12.5 µg/mL (≈ 33.7 µM) each time.
Consider `Cc1cc(C)cc(-c2nnc(-c3ccccc3COc3ccc(Cl)cc3)o2)c1`, for which the “inhibition zone (IZ)” value in assay [1], in assay [2], in assay [3], in assay [4], in assay [5] and in assay [6] was 11 mm each time. The “inhibition zone (IZ)” value in assay [7] and in assay [8] was 11 mm each time. For the same compound, the MIC in assay [1], in assay [2], in assay [3], in assay [4], in assay [5] and in assay [6] was 12.5 µg/mL (≈ 32 µM) in each case. The MIC in assay [7] and in assay [8] was 12.5 µg/mL (≈ 32 µM) throughout.
